Assay results taken from PubChem BioAssay.
The source made the active and inactive calls.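 Rule for the calls, unless noted: active = GFP response above 150% of the DMSO level; inconclusive = fewer than 70 events counted for a yeast strain; inactive = the rest.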

What was measured:
[1] = hit retest on RPL19A-GFP reporter strain – cell-based, S. cerevisiae, flow cytometry, cherry picks, mother/daughter gates, confirmation (AID 2270;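 active = GFP response below 50% of the DMSO control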); conditions: 3 h, at 10 µM, stronger effect = lower value, 100 = same GFP as DMSO wells
[2] = yeast TOR pathway reporter LAP4-GFP change – cell-based, cherry picks, flow cytometry, mother/daughter gates, confirmation (AID 2271;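 active = GFP response above 150% of the DMSO control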;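 note: ratio of sample to DMSO plate mean so 100% equals DMSO level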); conditions: S. cerevisiae LAP4-GFP strain, 3 h, at 10 µM, stronger effect = higher value, 100 means same as DMSO control
Outline: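 Material: Alexa Fluor 633-labelled Saccharomyces cerevisiae GFP-fusion strain, single-plex | Amount: Yeast cells seeded at OD600 of 0.2 | Buffer or medium: SC growth medium | Schedule: 3 h exposure, 30 °C | Measured by: HT flow cytometry, GFP fluorescence channel | Evaluation: % GFP response vs DMSO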

[3] = TOR pathway reporter MEP2-GFP, retest of hits – S. cerevisiae, flow cytometry GFP, cherry picks, confirmation (AID 2272;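 active = GFP response above 150% of the DMSO control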;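 note: ratio of well signal to plate DMSO mean so 100% equals DMSO level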); conditions: S. cerevisiae MEP2-GFP strain, 3 h, at 10 µM, stronger effect = higher value
[4] = yeast AGP1-GFP fluorescence change, single-dose – cell-based, flow cytometry, S. cerevisiae, cherry picks, confirmation (AID 2273);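 note: median GFP channel fluorescence over the whole cell population gate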; conditions: S. cerevisiae AGP1-GFP strain, 3 h, at 10 µM
[5] = TOR pathway CIT2 reporter hit retest – S. cerevisiae, GFP fusion, cherry picks, mother/daughter gates, confirmation (AID 2274); conditions: S. cerevisiae CIT2-GFP strain, flow cytometry, 3 h, at 10 µM, stronger effect = higher value
[6] = measured here: daughter cell gate
[7] = measured here: mother cell gate
[8] = measured here: daughter cell gate response
[9] = measured here: mother cell gate response

Compound	GFP response vs DMSO [1]	GFP response vs DMSO [1, 6] [%]	GFP response vs DMSO [1, 7] [%]	GFP response relative to DMSO [2]	GFP response relative to DMSO [2, 8] [%]	GFP response relative to DMSO [2, 9] [%]	GFP response vs DMSO [3]	GFP response, % of DMSO [4]	GFP response, % of DMSO [5]	GFP response, % of DMSO [5, 6] [%]	GFP response, % of DMSO [5, 7] [%]
CCOC(=O)C1(CCCc2ccccc2)CCN(C(=O)c2cc(C)nn2CC)CC1	99.3% (inactive)	99.8	99.8	98.8% (inactive)	102	98.5	97.5% (inactive)	99.3% (inactive)	102% (inactive)	104	101
COc1ccc(C(c2c(C)[nH]n(C(N)=S)c2=O)C(C#N)C#N)cc1 (configuration not stated)	105% (inactive)	96.2	98.8	317% (active)	246	299	104% (inactive)	101% (inactive)	89.2% (inactive)	92.7	79.3
COc1ccc(C2CC(=O)C(C(c3ccc(O)cc3)C3C(=O)CC(c4ccc(OC)cc4)CC3=O)C(=O)C2)cc1 (configuration not stated)	100% (inactive)	101	101	93.7% (inactive)	92	92	96.6% (inactive)	101% (inactive)	110% (inactive)	110	109
O=C(NNC(=S)NC(=O)C12CC3CC(CC(C3)C1)C2)c1ccncc1	109% (inactive)	115	106	137% (inactive)	125	136	112% (inactive)	97.3% (inactive)	115% (inactive)	124	106
CC1CCN(S(=O)(=O)c2cccc(C(=O)Nc3nccs3)c2)CC1	101% (inactive)	101	101	92.6% (inactive)	95.6	93.1	100% (inactive)	95.4% (inactive)	107% (inactive)	105	105
COc1ccc(/C=C/C(=O)C2C(=O)C=C(C)OC2=O)cc1O (configuration not stated)	101% (inactive)	102	101	123% (inactive)	118	125	112% (inactive)	101% (inactive)	101% (inactive)	104	96.8
COc1ccc(OC)c(C(=O)/C=C/c2ccccc2C(F)(F)F)c1	97.6% (inactive)	95.8	98.7	102% (inactive)	103	103	105% (inactive)	98.9% (inactive)	94.7% (inactive)	96.8	94.7
O=S(=O)(c1ccc(Cl)cc1)c1ccccn1	96.2% (inactive)	96.4	95.8	94.1% (inactive)	96	93.4	101% (inactive)	98.2% (inactive)	103% (inactive)	101	105
O=C(/C=C/c1ccccc1)c1ccccc1O	103% (inactive)	105	103	130% (inactive)	130	129	153% (inactive)	108% (inactive)	137% (inactive)	139	132
CSc1ccc(-c2cc(=O)c3ccccc3o2)cc1	92% (inactive)	89.3	92.5	117% (inactive)	110	118	95.2% (inactive)	90.5% (inactive)	84.7% (inactive)	81.6	84.8
O=C(N/N=C/c1ccc(Cl)cc1Cl)c1cccc(F)c1	97% (inactive)	92.7	97.3	104% (inactive)	98.2	109	103% (inactive)	101% (inactive)	86% (inactive)	84.1	84.8
COc1ccc(OC)c(C2C(C(=O)Nc3nc4ccccc4s3)=C(C)NC3=C2C(=O)CCC3)c1 (configuration not stated)	102% (inactive)	78.4	78.4	102% (inactive)	86.4	82.9	109% (inactive)	103% (inactive)	103% (inactive)	85	83.7
Cc1ccccc1C(=O)Nc1cccc(N)c1	99% (inactive)	98.6	98.6	93.1% (inactive)	94.2	94.1	101% (inactive)	105% (inactive)	97.3% (inactive)	95.6	96.8
Cc1ccc(Sc2ccc([N+](=O)[O-])cc2[N+](=O)[O-])nc1	99.7% (inactive)	101	100	103% (inactive)	100	105	97.8% (inactive)	97.4% (inactive)	104% (inactive)	99.7	105
COc1ccc(/C=C/C(=O)c2ccccc2O)cc1	96.8% (inactive)	96.7	98.8	102% (inactive)	99.3	99.5	102% (inactive)	102% (inactive)	99.3% (inactive)	100	98
COc1ccccc1CNc1nc(S(=O)(=O)c2ccccc2)c(Cl)s1	97.3% (inactive)	97.8	96.5	108% (inactive)	104	109	95.2% (inactive)	105% (inactive)	97.2% (inactive)	97.6	97.1
Cc1ccc(/C=N/NC(=O)c2ccccn2)s1	99.2% (inactive)	97.1	97	99.5% (inactive)	95.9	99.4	101% (inactive)	95.1% (inactive)	94.4% (inactive)	93.8	94.4
O=C1CCN(S(=O)(=O)c2ccccc2)C2CCCCC12 (configuration not stated)	98% (inactive)	97.8	98.1	102% (inactive)	102	100	106% (inactive)	100% (inactive)	108% (inactive)	104	101
CCOC(=O)c1ccc(NC(=O)CCc2nc(-c3cccc(C)c3)no2)cc1	97.8% (inactive)	98.5	98.8	102% (inactive)	101	101	106% (inactive)	95.8% (inactive)	102% (inactive)	102	99.1
COC(=O)Nc1ccc2c(c1)N(C(=O)CCN1CCN3CCCC3C1)c1ccccc1CC2 (configuration not stated)	102% (inactive)	101	102	96.2% (inactive)	97.2	99.3	104% (inactive)	106% (inactive)	104% (inactive)	99.7	105
CCN(CC)S(=O)(=O)c1ccc(O)c(C(=O)OCC(=O)NC2CCCC2)c1	99.2% (inactive)	97.9	99.5	98.2% (inactive)	97.5	97.3	96.8% (inactive)	102% (inactive)	105% (inactive)	103	103
CC(=O)Oc1ccc(/C=c2\sc3ncnn3c2=O)cc1	100% (inactive)	102	97.8	123% (inactive)	122	125	101% (inactive)	98.8% (inactive)	100% (inactive)	103	96
